The values below come from publication PMC4021451 (Journal of medicinal chemistry, 2012).

The test system of data set [1] is SW1573 cells (chemosensitive parental non-small-cell lung cancer line). Put plainly: EZ4U viability assay in resistance models, SW1573. It counts as cell-based, human. The following applies: read-out: IC50 SW1573, 96 h exposure. In outline: (§1)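 Cells were seeded at 2 × 10^3 per well and allowed to recover for 24 h. Test compound was then added in growth medium and exposed for 96 h. Viable cell proportion was read with the EZ4U kit. Media, all with 10% FBS: SW1573 and 2R120 in DMEM, A2780 and A2780/cis in RPMI 1640, P31 in MEM. Cells were grown at 37 °C in 5% CO2.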

The test system of data set [2] is ABCC1-overexpressing 2R120 cells. Put plainly: EZ4U viability assay in resistance models, 2R120. In kind it is cell-based, human. The following applies: read-out: IC50 2R120, 96 h exposure. Summed up: as §1
Data set [3] has as its system A2780/cis cells (cisplatin-selected subline). The experiment in a line: EZ4U viability assay in resistance models, A2780/cis. In kind it is cell-based. The settings on record: for IC50: read-out: IC50 A2780/cis, EZ4U assay, 96 h exposure. Summed up:
as §1

Data set [4] relates to SW480 (colon adenocarcinoma) cells. The experiment in a line: MTT cytotoxicity assay, SW480 cells. In kind it is cell-based, human. The settings on record: read-out: IC50 SW480, 96 h exposure, mean ± SD. Summed up: (§2)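 Cells were seeded in MEM at 1.5 × 10^3 (CH1), 4.0 × 10^3 (A549) or 2.5 × 10^3 (SW480) per well, given 24 h to resume exponential growth, then exposed to serial dilutions for 96 h. Medium was replaced with RPMI 1640 plus MTT in PBS (5 mg/mL solution) for 4 h, then DMSO. OD was read at 550 nm. At least three independent experiments were run, with triplicates per concentration.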
On the technique in general: Tetrazolium dyes change colour on reduction, which living cells bring about.

For data set [5], the system named is CH1 (ovarian carcinoma) cells. The experiment in a line: MTT cytotoxicity assay, CH1 cells. In kind it is cell-based, human. The following applies: read-out: IC50 CH1, 96 h exposure, mean ± SD. Summed up: as §2
Data set [6] concerns P31/cis cells (cisplatin-resistant subline). Put plainly: EZ4U viability assay in resistance models, P31/cis. In kind it is cell-based. The settings on record: read-out: IC50 P31/cis, 96 h exposure. In outline:
as §1

The next data set relates to P31 (mesothelioma) cells. Put plainly: EZ4U viability assay in resistance models, P31. In kind it is cell-based. The settings on record: read-out: IC50 P31, 96 h exposure. In outline: as §1
The test system of a further data set is A2780 cells. Put plainly: Total Pt uptake levels by ICP-MS. In kind it is cell-based. The settings on record: 2 h drug exposure. In outline: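 A2780 cells (4 × 10^5 per well) settled for 24 h, then were exposed to test compound for 2 h at 37 °C. After two ice-cold PBS washes, cells were lysed in tetramethylammonium hydroxide and diluted in 0.6 N HNO3. Pt was measured by ICP-MS against matrix-matched standards with 1 ppb indium internal standard and corrected for a cell-free blank well. Values are relative mean and SD from at least two independent experiments.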

For data set [7], the system named is A2780 (ovarian carcinoma) cells. Put plainly: EZ4U viability assay in resistance models, A2780. In kind it is cell-based. The settings on record: read-out: IC50 A2780, 96 h exposure. Summed up: as §1
Data set [8] can be described thus: Reversed-phase HPLC lipophilicity. The settings on record: RP-HPLC, C18, methanol/15 mM aqueous formic acid, extrapolated to 100% H2O, 25 °C. It counts as physicochemical. Summed up: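 Isocratic runs on a silica-based C18 column (4.6 mm × 250 mm), with methanol/15 mM aqueous formic acid from 5:95 to 50:50 depending on compound polarity. Flow 1.00 mL/min, UV 210 nm. […] Each compound ran at least twice in at least three mobile-phase compositions. log kw came from linear extrapolation of log k' versus methanol fraction.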

The test system of data set [9] is A549 (non-small-cell lung carcinoma) cells. The experiment in a line: MTT cytotoxicity assay, A549 cells. The settings on record: read-out: IC50 A549, 96 h exposure, mean ± SD. In kind it is cell-based, human. Summed up: as §2

For `N.N.[Cl][Pt][Cl]` [cisplatin], the IC50 in data set [1] is 6.5 ± 0.1 µM; in [2], greater than 20 µM; in data set [3] it was 3.7 ± 0.3 µM; in data set [4] it was 3.5 ± 0.3 µM; in data set [5], 0.16 ± 0.03 µM; in [6], greater than 20 µM. Also, the IC50 in the data set with P31 (mesothelioma) cells came to 4 ± 0.3 µM.

Take `CC(=O)[O-].CC(=O)[O-].N.NC1CCCCC1.[Cl-].[Cl-].[Pt+4]` [satraplatin, (OC-6-43)-diacetatoamminedichlorido(cyclohexylamine)platinum(IV)]: the “Cellular drug uptake (total Pt levels)” value in the data set with A2780 cells is on record as “enhanced drug uptake”. The figures for the IC50 in data set [7] and in data set [3] were 0.5 ± 0.3 µM and 5.7 ± 0.2 µM, respectively. Also, the “-fold resistance A2780/cis” value in data set [3] (A2780/cis versus A2780) was 11.4 fold. In [8], the log kw was 1.79 ± 0.01.

For “(OC-6-54)-Dichlorido(N,N-dimethylethane-1,2-diamine)-hydroxidomethoxidoplatinum(IV) [1b]”, the IC50 stood at 73 ± 3 µM in data set [9], 40 ± 14 µM in data set [4] and 2.5 ± 0.2 µM in data set [5]. The log kw in data set [8] was 0.09 ± 0.01.
